ChEMBL document CHEMBL5705906 (Nat Commun, 2017)
The source made the active and inactive calls. The calls are words filed in the database; no cut-off is given here.

Columns and labels:
[1] = system: BaF3; test: Inhibition of EGFR-T790M/del19 mutant in mouse BaF3 cells assessed as inhibition of S6 phosphorylation at 10 to 1000 nM incubated for 6 hrs by Western blotting analysis; type: cell-based; details: dose 10-1000 nM
In short: (§1)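 Ba/F3 cells carrying the stated EGFR mutant were made IL-3-independent after 1 week of 7 µM blasticidin selection. They were grown in low-glucose DMEM with 10% FBS and exposed to inhibitor for 6 h. Cells were washed in cold PBS, lysed in SDS buffer (100 mM Tris, 1% SDS, 10% glycerol) and boiled 5 min. Protein was measured by BCA, run on SDS-PAGE, transferred to PVDF, blocked in 5% BSA or milk/TBS-T, and immunoblotted.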

[2] = system: Epidermal growth factor receptor (Homo sapiens), P00533 [UNDEFINED MUTATION]; details: PC-9, dose 10-1000 nM
Chain of Epidermal growth factor receptor (Homo sapiens), P00533 [UNDEFINED MUTATION] (P00533 whole entry, looked up, stated change not applied): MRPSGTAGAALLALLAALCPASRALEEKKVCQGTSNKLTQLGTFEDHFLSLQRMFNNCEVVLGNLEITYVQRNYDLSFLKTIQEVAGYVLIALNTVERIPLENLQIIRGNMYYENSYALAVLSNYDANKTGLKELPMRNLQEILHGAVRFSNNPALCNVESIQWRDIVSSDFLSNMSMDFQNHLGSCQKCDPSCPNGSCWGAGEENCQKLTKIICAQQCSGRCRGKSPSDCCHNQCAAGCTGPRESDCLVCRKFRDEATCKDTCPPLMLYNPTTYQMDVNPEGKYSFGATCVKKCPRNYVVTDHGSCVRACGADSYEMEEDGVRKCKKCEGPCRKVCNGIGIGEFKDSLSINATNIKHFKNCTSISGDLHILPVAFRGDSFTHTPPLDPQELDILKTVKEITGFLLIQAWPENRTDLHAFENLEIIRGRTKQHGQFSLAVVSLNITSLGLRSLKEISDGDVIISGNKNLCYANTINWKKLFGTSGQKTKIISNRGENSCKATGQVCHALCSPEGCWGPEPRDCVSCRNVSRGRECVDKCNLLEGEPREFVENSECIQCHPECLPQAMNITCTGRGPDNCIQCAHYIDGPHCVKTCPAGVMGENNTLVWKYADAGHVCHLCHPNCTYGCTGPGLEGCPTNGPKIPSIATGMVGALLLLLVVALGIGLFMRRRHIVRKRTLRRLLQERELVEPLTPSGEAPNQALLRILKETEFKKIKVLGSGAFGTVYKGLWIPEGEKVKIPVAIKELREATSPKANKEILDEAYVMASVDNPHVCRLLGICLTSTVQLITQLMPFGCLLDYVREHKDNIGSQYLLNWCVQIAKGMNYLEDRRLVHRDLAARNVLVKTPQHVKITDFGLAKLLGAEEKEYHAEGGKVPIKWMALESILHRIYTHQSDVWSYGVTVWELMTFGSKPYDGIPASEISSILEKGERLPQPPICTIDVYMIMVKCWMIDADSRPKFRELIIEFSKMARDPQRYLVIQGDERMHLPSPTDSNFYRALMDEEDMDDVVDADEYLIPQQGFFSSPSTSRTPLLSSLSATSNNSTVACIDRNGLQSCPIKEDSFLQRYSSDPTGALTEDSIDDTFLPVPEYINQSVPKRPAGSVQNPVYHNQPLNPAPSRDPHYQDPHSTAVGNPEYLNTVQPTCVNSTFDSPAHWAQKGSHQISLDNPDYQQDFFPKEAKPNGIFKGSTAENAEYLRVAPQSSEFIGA

[3] = system: BaF3; test: Inhibition of EGFR-C797S/T790M/del19 mutant in mouse BaF3 cells assessed as reduction in Akt phosphorylation incubated for 6 hrs by Western blotting analysis; type: cell-based
[4] = system: PC-9; test: Inhibition of EGFR T790M/del19 mutant in human PC-9 cells assessed as reduction in Akt phosphorylation at 10 to 1000 nM by Western blotting analysis; type: cell-based; details: dose 10-1000 nM
[5] = Cytotoxicity against mouse Ba/F3 EGFR-Del19/T790M/C797S cells assessed as inhibition of cell viability by measuring fold change at 30 nM incubated for 72 hrs in presence of cetuximab by CellTiter-Glo assay relative to AP26113-analog alone; type: functional
[6] = system: Epidermal growth factor receptor (Homo sapiens), P00533 [UNDEFINED MUTATION]; details: PC-9, dose 10-1000 nM; remark: listed apart in the source
[7] = system: Epidermal growth factor receptor (Homo sapiens), P00533 [UNDEFINED MUTATION]; details: PC-9, dose 10-1000 nM; remark: listed apart in the source
[8] = system: Epidermal growth factor receptor (Homo sapiens), P00533 [UNDEFINED MUTATION]; details: MGH121, dose 10-1000 nM
[9] = system: Epidermal growth factor receptor (Homo sapiens), P00533 [UNDEFINED MUTATION]; details: PC-9, dose 10-1000 nM; remark: listed apart in the source
[10] = system: PC-9; test: Inhibition of EGFR T790M/del19 mutant in human PC-9 cells assessed as reduction in ERK phosphorylation at 10 to 1000 nM by Western blotting analysis; type: cell-based; details: dose 10-1000 nM
[11] = system: BaF3; type: cell-based; details: Mus musculus, dose 10-1000 nM, time 6.0 hrs
[12] = system: BaF3; test: Inhibition of EGFR-del19 mutant in mouse BaF3 cells assessed as inhibition of ERK phosphorylation at 10 to 1000 nM incubated for 6 hrs by Western blotting analysis; type: cell-based; details: dose 10-1000 nM; in short: as §1
[13] = system: BaF3; test: Inhibition of EGFR-C797S/T790M/L858R mutant expressed in mouse BaF3 cells assessed as inhibition of Akt phosphorylation at 10 to 1000 nM incubated for 6 hrs by Western blotting analysis; type: cell-based; details: dose 10-1000 nM
In short: (§2)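 Ba/F3 cells expressing EGFR-L858R-series mutants treated with inhibitors for 6 h. SDS lysates quantified by BCA, run on SDS-PAGE and blotted to PVDF. Probed for phospho-EGFR (Tyr1068), total EGFR and downstream phospho-proteins.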

[14] = system: BaF3; type: cell-based; details: Mus musculus, dose 10-1000 nM, time 6.0 hrs; remark: listed apart in the source
[15] = system: BaF3; test: Inhibition of EGFR-C797S/T790M/L858R mutant expressed in mouse BaF3 cells assessed as inhibition of ERK phosphorylation at 10 to 1000 nM incubated for 6 hrs by Western blotting analysis; type: cell-based; details: dose 10-1000 nM; in short: as §2
[16] = system: BaF3; test: Inhibition of EGFR-C797S/T790M/del19 mutant in mouse BaF3 cells assessed as reduction in S6 phosphorylation incubated for 6 hrs by Western blotting analysis; type: cell-based; in short: as §1
[17] = system: BaF3; test: Inhibition of EGFR-C797S/T790M/L858R mutant in mouse BaF3 cells assessed as inhibition of EGFR phosphorylation at 10 to 1000 nM incubated for 6 hrs by Western blotting analysis; type: cell-based; details: dose 10-1000 nM; in short: as §2
[18] = system: Epidermal growth factor receptor (Homo sapiens), P00533 [UNDEFINED MUTATION]; details: PC-9, dose 10-1000 nM; remark: listed apart in the source
[19] = system: BaF3; test: Inhibition of EGFR-C797S/T790M/L858R mutant in mouse BaF3 cells assessed as inhibition of S6 phosphorylation at 10 to 1000 nM incubated for 6 hrs by Western blotting analysis; type: cell-based; details: dose 10-1000 nM; in short: as §2
[20] = system: BaF3; test: Inhibition of EGFR-T790M/del19 mutant in mouse BaF3 cells assessed as inhibition of ERK phosphorylation at 10 to 1000 nM incubated for 6 hrs by Western blotting analysis; type: cell-based; details: dose 10-1000 nM; in short: as §1
[21] = system: BaF3; test: Inhibition of EGFR-C797S/T790M/del19 mutant in mouse BaF3 cells assessed as reduction in ERK phosphorylation incubated for 6 hrs by Western blotting analysis; type: cell-based
[22] = Cytotoxicity against mouse Ba/F3 EGFR-Del19/T790M/C797S cells assessed as inhibition of cell viability incubated for 72 hrs by CellTiter-Glo assay; type: functional, cell-based
[23] = system: Epidermal growth factor receptor (Homo sapiens), P00533 [UNDEFINED MUTATION]; details: MGH121, dose 10-1000 nM; remark: listed apart in the source
[24] = system: Epidermal growth factor receptor (Homo sapiens), P00533 [UNDEFINED MUTATION]; details: PC-9, dose 10-1000 nM; remark: listed apart in the source
[25] = system: Epidermal growth factor receptor (Homo sapiens), P00533 [UNDEFINED MUTATION]; details: PC-9, dose 10-1000 nM; remark: listed apart in the source
[26] = system: Epidermal growth factor receptor (Homo sapiens), P00533 [UNDEFINED MUTATION]; details: MGH121, dose 10-1000 nM; remark: listed apart in the source
[27] = system: Epidermal growth factor receptor (Homo sapiens), P00533 [UNDEFINED MUTATION]; details: PC-9, dose 10-1000 nM; remark: listed apart in the source
[28] = system: PC-9; test: Inhibition of EGFR T790M/del19 mutant in human PC-9 cells assessed as reduction in EGFR phosphorylation at 10 to 1000 nM by Western blotting analysis; type: cell-based; details: dose 10-1000 nM
[29] = system: BaF3; test: Inhibition of EGFR-T790M/del19 mutant in mouse BaF3 cells assessed as inhibition of EGFR phosphorylation at 10 to 1000 nM incubated for 6 hrs by Western blotting analysis; type: cell-based; details: dose 10-1000 nM; in short: as §1
[30] = system: BaF3; type: cell-based; details: Mus musculus, dose 10-1000 nM, time 6.0 hrs; remark: listed apart in the source
[31] = system: PC-9; test: Inhibition of EGFR T790M/del19 mutant in human PC-9 cells assessed as reduction in S6 phosphorylation at 10 to 1000 nM by Western blotting analysis; type: cell-based; details: dose 10-1000 nM
[32] = system: BaF3; test: Inhibition of EGFR-del19 mutant in mouse BaF3 cells assessed as inhibition of S6 phosphorylation at 10 to 1000 nM incubated for 6 hrs by Western blotting analysis; type: cell-based; details: dose 10-1000 nM; in short: as §1
[33] = system: BaF3; test: Inhibition of EGFR-del19 mutant in mouse BaF3 cells assessed as inhibition of Akt phosphorylation at 10 to 1000 nM incubated for 6 hrs by Western blotting analysis; type: cell-based; details: dose 10-1000 nM; in short: as §1
[34] = system: BaF3; test: Inhibition of EGFR-T790M/del19 mutant in mouse BaF3 cells assessed as inhibition of Akt phosphorylation at 10 to 1000 nM incubated for 6 hrs by Western blotting analysis; type: cell-based; details: dose 10-1000 nM; in short: as §1
[35] = system: Epidermal growth factor receptor (Homo sapiens), P00533 [UNDEFINED MUTATION]; details: MGH121, dose 10-1000 nM; remark: listed apart in the source
[36] = system: BaF3; test: Inhibition of EGFR-C797S/T790M/del19 mutant in mouse BaF3 cells assessed as reduction in EGFR phosphorylation incubated for 6 hrs by Western blotting analysis; type: cell-based
[37] = system: BaF3; type: cell-based; details: Mus musculus, dose 10-1000 nM, time 6.0 hrs; remark: listed apart in the source

Q: What does the source list for `COc1cc(N2CCC(N(C)C)CC2)ccc1Nc1ncc(Cl)c(Nc2ccccc2P(C)(C)=O)n1`?
A: inhibition [1]: Active; inhibition [2]: Active; inhibition [3]: Active; inhibition [4]: Active; fold change (FC) [5]: ~3; inhibition [6]: Active; inhibition [7]: Active; inhibition [8]: Active; inhibition [9]: Active; inhibition [10]: Active; inhibition [11]: Active; inhibition [12]: Active; inhibition [13]: Active; inhibition [14]: Active; inhibition [15]: Active; inhibition [16]: Active; inhibition [17]: Active; inhibition [18]: Active; inhibition [19]: Active; inhibition [20]: Active; inhibition [21]: Active; IC50 [22]: 59.1 nM; inhibition [23]: Active; inhibition [24]: Active; inhibition [25]: Active; inhibition [26]: Active; inhibition [27]: Active; inhibition [28]: Active; inhibition [29]: Active; inhibition [30]: Active; inhibition [31]: Active; inhibition [32]: Active; inhibition [33]: Active; inhibition [34]: Active; inhibition [35]: Active; inhibition [36]: Active; inhibition [37]: Active
